The source made the active and inactive calls.

Assay [1] concerns Mus musculus. As to the kind of experiment: Antinociceptive activity in Swiss mouse assessed as inhibition of capsaicin-induced increase of COX2 expression in brain cortex at 100 mg/kg, po by Western blotting. It counts as functional, organism-based. The arrangement: dose 100 mg/kg. The essentials:
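Mice dosed 100 mg/kg po or given saline, then capsaicin 1.6 μg/paw ipl. Cortex homogenized in hypotonic HEPES buffer with protease inhibitors plus Nonidet P-40. 20 μg protein run on 10% SDS-PAGE. Blot probed 12 h with anti-COX-2 (1:250), then HRP secondary. Bands by chemiluminescence and densitometry, normalized to β-actin. Four animals per group.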

Assay [2] concerns Mus musculus. As to the kind of experiment: Antinociceptive activity in Swiss mouse assessed as inhibition of capsaicin-induced spontaneous nociception at 300 ug/site, icv. It counts as functional. In short, it runs like this:
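Intracerebroventricular injection (300 μg/site in 5 μL) 10 min before capsaicin (1.6 μg in 20 μL) into the right hindpaw plantar surface of Swiss mice. Paw-licking time (s) measured over 5 min against saline controls. n = 8. Inhibition calculated as the mean of per-experiment values.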

Assay [3] concerns Mus musculus. As to the kind of experiment: Antinociceptive activity in Swiss mouse assessed as inhibition of capsaicin-induced increase of COX2 expression in L3-L6 spinal segments and cerebral cortex at 100 mg/kg, po by immunohistochemistry analysis. It counts as functional, organism-based. The arrangement: dose 100 mg/kg. In short, it runs like this: (§1)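 Swiss mice, 30 to 35 g, dosed 100 mg/kg po 30 min before ipl capsaicin (1.6 μg in 20 μL per paw). Spinal cord and brain taken 60 min later and fixed in buffered formalin. Sections stained with rabbit anti-c-Fos or anti-COX-2 (1:1000) overnight at room temperature, then biotinylated secondary, ABC and nickel-enhanced DAB. Read-out is positive area per field. Four animals per group.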

In assay [4] the test system is Mus musculus. The experiment in a line: Antinociceptive activity in Swiss mouse assessed as inhibition of capsaicin-induced spontaneous nociception at 300 ug/site, administered as intrathecally. It counts as functional. The essentials:
(§2)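 Mice given intrathecal dose in 5 μL 10 min before intraplantar capsaicin (1.6 μg/paw, 20 μL). Time spent licking the paw recorded for 5 min. Saline-treated controls. Eight animals per group. Percent inhibition averaged across individual experiments.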

In assay [5] the test system is Mus musculus. As to the kind of experiment: Antinociceptive activity in Swiss mouse assessed as inhibition of glutamate-induced increase of COX2 expression in spinal cord and cortex brain section at 100 mg/kg, po.
Assay [6] relates to Mus musculus. The experiment in a line: Antinociceptive activity in Swiss mouse assessed as inhibition of capsaicin-induced increase of c-Fos expression in brain cortex at 100 mg/kg, po by immunohistochemistry analysis. The arrangement: dose 100 mg/kg. It counts as functional, organism-based. In short, it runs like this: as §1
In assay [7] the test system is Mus musculus. The experiment in a line: Antinociceptive activity in Swiss mouse assessed as inhibition of glutamate-induced spontaneous nociception at 100 mg/kg, po. It counts as functional. In short, it runs like this: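 Oral pretreatment 30 min before intraplantar glutamate (10 μmol/paw, 20 μL) into the right hindpaw. Mice observed individually for 15 min for time spent licking the injected paw. Saline controls. Eight animals per group. Percent inhibition taken as the mean of individual experiments.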

Assay [8] relates to Mus musculus. As to the kind of experiment: Antinociceptive activity in Swiss mouse assessed as inhibition of capsaicin-induced spontaneous nociception at 600 ug/site, administered as intrathecally. It counts as functional. The essentials:
as §2

Assay [9] concerns Mus musculus. The experiment in a line: Antinociceptive activity in Swiss mouse assessed as inhibition of glutamate-induced spontaneous nociception at 300 ug/site, administered as intrathecally. Format: functional, organism-based. In short, it runs like this: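 Given intrathecally at 300 μg/site in 5 μL, 10 min before ipl glutamate (10 μmol per paw, in 20 μL) in Swiss mice. Paw-licking time recorded over 15 min. Saline controls. Eight animals per group.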

Assay [10] concerns Mus musculus. As to the kind of experiment: Antinociceptive activity in Swiss mouse assessed as inhibition of glutamate-induced increase of c-Fos expression in brain cortex at 100 mg/kg, po by immunohistochemistry analysis. It counts as functional, organism-based. The arrangement: dose 100 mg/kg. The essentials: (§3)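 Swiss mice dosed 100 mg/kg po 30 min before ipl glutamate (10 μmol per paw). Spinal cord and brain excised 60 min later and formalin-fixed. Sections immunostained with rabbit anti-c-Fos (1:1000) overnight at room temperature, then biotinylated secondary, ABC and nickel-enhanced DAB. Positive area per field quantified. Four animals per group.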

Assay [11] relates to Mus musculus. As to the kind of experiment: Antinociceptive activity in Swiss mouse assessed as inhibition of capsaicin-induced biting behavior at 300 ug/site, administered intrathecally. Format: functional, organism-based. In short, it runs like this:
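Swiss mice, 30 to 35 g. Given 300 μg/site it, in 5 μL, co-injected with capsaicin (6.4 μg in 5 μL) into the subdural space at L5−L6. Biting is scored as single head movements directed at the flanks or hind limbs that contact the snout. Controls got saline. Eight animals per group.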

Assay [12] concerns Mus musculus. The experiment in a line: Antinociceptive activity in Swiss mouse assessed as inhibition of capsaicin-induced spontaneous nociception at 150 ug/site, administered as intrathecally. It counts as functional. In short, it runs like this: as §2
Assay [13] deals with Mus musculus. As to the kind of experiment: Antinociceptive activity in Swiss mouse assessed as inhibition of capsaicin-induced spontaneous nociception at 200 ug/site, administered as intraplantarly. It counts as functional, organism-based. In short, it runs like this: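 Given 200 μg/paw intraplantar, co-injected with capsaicin (1.6 μg in 20 μL) into the right hindpaw of Swiss mice. Time spent licking the injected paw recorded over 5 min. Saline controls. Eight animals per group.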

Assay [14] relates to Mus musculus. The experiment in a line: Antinociceptive activity in Swiss mouse assessed as inhibition of glutamate-induced spontaneous nociception at 300 ug/site, icv. Format: functional, organism-based. The essentials: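 Dosed icv at 300 μg/site in 5 μL, 10 min before glutamate (10 μmol/paw, ipl). Licking of the injected paw timed for 15 min in Swiss mice, against saline controls. Eight animals per group.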

For assay [15], the system named is Mus musculus. The experiment in a line: Antinociceptive activity in Swiss mouse assessed as inhibition of capsaicin-induced spontaneous nociception at 50 mg/kg, po. Format: functional. The essentials: (§4)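 Swiss mice (30 to 35 g) acclimatized in observation chambers, then dosed orally 30 min before intraplantar capsaicin (1.6 μg in 20 μL, right hindpaw). Time spent licking the injected paw scored over 5 min. Saline controls on the same schedule. n = 8 per group. Percent inhibition taken as the mean of individual experiments.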

Assay [16] has as its system Mus musculus. As to the kind of experiment: Antinociceptive activity in Swiss mouse assessed as inhibition of glutamate-induced increase of c-Fos expression in L3-L6 spinal segments at 100 mg/kg, po by immunohistochemistry analysis. Also noted: dose 100 mg/kg. It counts as functional, organism-based. In short, it runs like this: as §3
The subject of assay [17] is Mus musculus. The experiment in a line: Antinociceptive activity in Swiss mouse assessed as inhibition of capsaicin-induced spontaneous nociception at 100 mg/kg, po. Format: functional. The essentials: as §4
The test system of assay [18] is Mus musculus. The experiment in a line: Antinociceptive activity in Swiss mouse assessed as inhibition of glutamate-induced biting behavior at 300 ug/site, administered intrathecally. Format: functional. In short, it runs like this:
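Glutamate (30 μg in 5 μL) injected intrathecally into the subdural space at L5–L6, co-injected with compound (300 μg in 5 μL, it). Biting was scored, defined as a head movement toward the flanks or hind limbs ending in snout contact. Saline controls. Eight mice per group.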

The test system of assay [19] is Mus musculus. As to the kind of experiment: Antinociceptive activity in Swiss mouse assessed as inhibition of capsaicin-induced increase of c-Fos expression in L3-L6 spinal segments at 100 mg/kg, po by immunohistochemistry analysis. Format: functional, organism-based. Also noted: dose 100 mg/kg. In short, it runs like this: as §1
Assay [20] concerns Mus musculus. The experiment in a line: Antinociceptive activity in Swiss mouse assessed as inhibition of glutamate-induced spontaneous nociception at 200 ug/site, administered as intraplantarly. Format: functional. The essentials: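 Compound co-injected intraplantarly (200 μg/paw) with glutamate (10 μmol/paw, 20 μL) into the right hindpaw of Swiss mice. Licking of the injected paw timed over 15 min. Saline controls. n = 8 per group.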

For the compound `Oc1ccc(/C=C/c2cc(O)cc(O)c2)cc1` [RESVERATROL], the inhibition entry in the assay on Mus musculus [1], in the assay with Mus musculus [3] and in the assay with Mus musculus [19] was “Active” each time. The “inhibition (INH)” value was determined as 87% in the assay on Mus musculus [2]; 44% in the assay with Mus musculus [4]; 36% in the assay with Mus musculus [8]; 33% in the assay with Mus musculus [12]; 74% in the assay with Mus musculus [18]; 33% in the assay on Mus musculus [20]. The inhibition result in the assay on Mus musculus [5], with Mus musculus [6], in the assay with Mus musculus [9], in the assay with Mus musculus [10], with Mus musculus [11] and with Mus musculus [13] was “inactive” each time. Besides, the inhibition entry in the assay on Mus musculus [14] and with Mus musculus [16] was “inactive” each time. Also, the inhibition in vivo at 100 mg/kg is 39% in the assay on Mus musculus [7] and 36% with Mus musculus [17]. Besides, the inhibition in vivo at 50 mg/kg in the assay with Mus musculus [15] turned out to be 29%.

For the origin of these results see ChEMBL document CHEMBL2331120, “Evidence for the analgesic activity of resveratrol in acute models of nociception in mice” (2013).
